Published values pooled from the literature.
Each line is one published result; the experiments were not run side by side.
Target: Serine/threonine-protein kinase pim-1 (PIM1, Homo sapiens, UniProt P11309)

For `COc1cc(/C=C/C(=O)CC(=O)/C=C/c2ccc(O)c(OC)c2)ccc1O`, the activity vs control was 46% (enzyme activity; inhibitor; 1 µM).
For `O=C1NC(=O)c2cc(Nc3ccc(F)cc3)c(Nc3ccc(F)cc3)cc21`, the remaining signal was 81.8% (cell-free assay; 0.5 µM).
The remaining binding of `CC(=O)c1c(NS(C)(=O)=O)c2cc(-c3ccc(Cl)cc3)c(-c3ccc(Cl)cc3Cl)nc2n(C)c1=O` is reported as 90% (cell-free assay; competition with immobilised ligand; 1 µM).
With `Nc1nc(NC2CCCCC2)sc1C(=O)c1ccccc1` the remaining activity was 94% (enzyme activity; inhibitor; 10 µM).
With `CN1CC(Oc2cnc(C#N)cc2-c2ccn3nc(NC(=O)C4CC4)cc3c2)C1` the inhibition was -7% (enzyme activity; inhibitor; 1 µM).
With `Cc1ccc(C(=O)NCc2ccsc2)cc1C#Cc1cn(C(C)C)c2ncnc(N)c12` the activity vs control was 100% (enzyme activity; inhibitor; 1 µM).
`CC1=C(C#N)C(c2ccc3c(c2)c(NC(=O)c2ccccc2C)nn3C)C(C#N)=C(C)N1` has a remaining binding of 100% (cell-free assay; competition with immobilised ligand; 1 µM).
`Cc1ccc(NC(=O)c2ccc(C)c(C(F)(F)F)c2)cc1C#Cc1nn(C2CCC(O)CC2)c2ncnc(N)c12` (stereo not shown) has a remaining signal of 99% (cell-free assay; 10 µM).
`Cc1ncc([N+](=O)[O-])n1C(=NO)c1ccccc1C(F)(F)F` has an inhibition of 8.92% (enzyme activity; inhibitor; 10 µM).
`CC(=O)Nc1c(C(C)=O)c(=O)n(C)c2nc(-c3ccc(Cl)cc3Cl)c(-c3ccc(Cl)cc3)cc12` has a remaining binding of 100% (cell-free assay; competition with immobilised ligand; 1 µM).
`N#CCCc1ccc2c(c1)-c1[nH]c3ccc([N+](=O)[O-])cc3c1CC(=O)N2` has a remaining signal of 93.6% (cell-free assay; 0.5 µM).
With `Cc1ccc(Nc2nccc(N(C)c3ccc4c(C)n(C)nc4c3)n2)cc1S(N)(=O)=O` the inhibition was -1% (enzyme activity; inhibitor; 0.3 µM).
`CC(C)(C)c1nc(-c2cccc(NS(=O)(=O)c3c(F)cccc3F)c2F)c(-c2ccnc(N)n2)s1` gave a remaining activity of 109% (enzyme activity; inhibitor; radiometric; 1 µM).
`CSc1cccnc1N1CCN(Cc2nc3ccccc3[nH]2)CC1` gave a remaining binding of 100% (cell-free assay; competition with immobilised ligand; 1 µM).
The inhibition of `CN(C)C1CCN(CC#Cc2nn(C3CCCC3)c3nc(NCc4ccccc4)ncc23)C1` (stereo not shown) is reported as 1% (enzyme activity; inhibitor; FRET; 0.1 µM).
The remaining binding of `CN(C)c1ncnc(-c2ccc3nc(Nc4cc(CN5CCN(C(=O)CC(F)(F)F)CC5)ccn4)[nH]c3c2)c1Cl` is reported as 100% (cell-free assay; competition with immobilised ligand; 1 µM).
`FC(F)(F)Oc1cccc(-c2cnc3ccc(-c4ccncc4)nn23)c1` gave an activity vs control of 47% (enzyme activity; inhibitor; radiometric; 5 µM).
`C[C@H](NC(=O)c1cnc2n1[C@](C)(Cc1ccc(C#N)cc1)C(=O)N2c1cc(Cl)c(F)c(Cl)c1)C(=O)NC1(c2ccccn2)CC1` has a remaining binding of 100% (cell-free assay; competition with immobilised ligand; 1 µM).
For `Oc1cccc(-c2nc(N3CCOCC3)c3oc4ncccc4c3n2)c1`, the remaining activity was 72% (enzyme activity; inhibitor; 10 µM).
